From PubChem BioAssay
A selection follows.
PGC1a acetyl up – compounds raising PGC1a acetylation signal, primary screen, PGC1a modulator project, cell-based, U2OS, AlphaScreen, signal-increasing mode; overnight; activation, % at 15.6 µM; 350,000 compounds, 0.21% hits;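 active = every replicate reaching activation of at least 50%, whatever the mean replicate activation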;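 also: hits raise the AlphaScreen acetylation signal above neutral controls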
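detection = AlphaScreen lysate read | assay system = U2OS cells expressing flag-PGC1a plus GCN5 | input = 7000 cells/well | dosing = one concentration | times = compound overnight at 37 °C, each detection step 1 h RT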
Numbers stand for hits; 0 = inactive.

SMILES	PGC1a acetyl up
Cn1cnc(S(=O)(=O)N2C[C@@H](O)COC[C@H]3O[C@H](CC(=O)NCc4cc(F)cc(F)c4)CC[C@@H]32)c1	0
Oc1ccc(-c2nnc(-c3ccc(O)cc3)nn2)cc1	74.4
O=C(Cc1ccncc1)NCC[C@H]1CC[C@@H](NC(=O)C2CC2)[C@H](CO)O1	0
CC(C)CC#Cc1ccc2c(c1)O[C@@H](CN(C)Cc1ccc3c(c1)OCO3)[C@H](C)CN([C@H](C)CO)S2(=O)=O	0
CC(C)C#Cc1ccc2c(c1)O[C@@H](CN(C)C(=O)C1CC1)[C@@H](C)CN([C@@H](C)CO)S2(=O)=O	0
O=C1c2ccc(-c3ccc4c(c3)C(=O)N(CCCO)C4=O)cc2C(=O)N1CCCO	0
COc1ccc(N=C2SC(C(N)=O)CC(=O)N2Cc2ccc3c(c2)OCO3)cc1 (stereo not given)	0
O=C(c1cccc(Cl)c1)N1CCN(c2ccc(N3CCOCC3)nn2)CC1	0
O=C(Cc1ccc([N+](=O)[O-])cc1)N/N=C/c1ccc([N+](=O)[O-])o1	302
Cc1ccccc1NC(=O)Nc1ccccc1Br	0
Cc1ccc(S(=O)(=O)Nc2ccc3c(c2)C(=O)N([C@H](C)CO)C[C@@H](C)[C@@H](CN(C)C(=O)NC(C)C)OCCCC[C@H](C)O3)cc1	0
CCOc1ccc(C(C)=O)cc1N1C(=O)C2C3C=CC(C3=C(C)C)C2C1=O (stereo not given)	0
COc1ccc(NC(=O)C2(C)Cc3c(-c4cccc(NC(C)=O)c4)ccnc3O2)cn1 (stereo not given)	57.9
COc1cc(-c2cnc3c(NC=O)cc(-c4ccccc4Cl)cn23)cc(OC)c1OC	102
C[C@@H]1CN([C@H](C)CO)C(=O)CCCn2nncc2CO[C@@H]1CN(C)S(=O)(=O)c1cn(C)cn1	0
CNC[C@@H](CC1CCCCC1)NC[C@H](CC(C)C)NCCc1cccc(C(F)(F)F)c1	0
CC(C)(C)OC(=O)N1CCCC(C(=O)Nc2cccc(C(=O)NCc3ccccc3)c2)C1 (stereo not given)	64
CO[C@@H]1CN(C)C(=O)c2ccc(NC(C)=O)cc2OC[C@@H](C)N(C(=O)Cc2cccnc2)C[C@@H]1C	0
Nc1nnc(CC(=O)N/N=C/c2ccccc2OCc2ccc(F)cc2)s1	0
O=S(=O)(Nc1ccccn1)c1ccc(-n2cccn2)cc1	0
CCOC(=O)c1c(NC(=O)c2c(Br)cnn2CC)sc(C)c1C	83
C[C@H](CO)N1C[C@H](C)[C@H](CN(C)C(=O)NC2CCCCC2)Oc2cc(C#Cc3cccc(F)c3)ccc2S1(=O)=O	0
O=C(O)c1cccn1Cc1ccccc1F	0
COc1cc(/C=C2\COC/C(=C\c3ccc(O)c(OC)c3)C2=O)ccc1O	90
COc1cccc(CN2C[C@@H]3N[C@H](C2)C3c2ccc(-c3ccccc3F)cc2)c1 (stereo not given in full)	108
SMILES	PGC1a acetyl up
COc1ccccc1C1c2ccc3ccccc3c2Oc2ncn(CCN(C)C)c(=N)c21 (stereo not given)	58
C[n+]1cccc(CNC(=O)/C=N/O)c1	0
COc1ccc(NC(=O)c2ccc3c(c2)OCO3)cc1Cl	0
C=C1C(=O)O[C@H]2[C@H]1[C@@H](O)CC(=C)[C@@H]1CC(=O)[C@@H](C)[C@H]21	72.0
COc1cc(/C=C/c2cccc[n+]2C)ccc1OCC(=O)Nc1ccccc1	0
CC(C)CC#Cc1cnc2c(c1)C(=O)N([C@@H](C)CO)C[C@@H](C)[C@H](CN(C)C(=O)c1ccccc1)O2	0
COc1ccc(C(=O)Nc2ccc3c4c(cccc24)CC3)cc1	0
COc1cccc(/C=N/NC(=O)c2ccc(-n3cnnn3)cc2)c1	84
C[C@H](NC(=O)C[C@H]1C[C@@H]2c3cc(NC(=O)Nc4ccc(C(F)(F)F)cc4)ccc3O[C@@H]2[C@@H](CO)O1)c1ccccc1	0
C#CCN(C[C@@H]1[C@@H](OC(=O)NCc2ccccc2F)[C@@H](OC(=O)NCc2ccccc2F)Cn2c(=O)ccc(=O)n21)S(=O)(=O)c1ccc(C)cc1	0
C[C@@H]1CN([C@H](C)CO)C(=O)c2cc(NC(=O)Cc3ccccc3)ccc2O[C@@H]1CN(C)Cc1ccncc1	0
C[C@@H]1CN([C@H](C)CO)C(=O)c2cc(-c3ccccc3)cnc2O[C@@H]1CN(C)C(=O)Cc1ccccc1	0
Cc1ccc(NC(=S)/N=C(\N)Nc2nc(C)c3cc(C)c(C)cc3n2)cc1C	66
C[C@@H]1CN([C@H](C)CO)C(=O)CCCn2nncc2CO[C@H]1CN(C)S(=O)(=O)c1cn(C)cn1	0
O=[N+]([O-])c1ccccc1-c1ccc(C(=S)N2CCN(c3ccccc3)CC2)o1	0
C[C@@H]1CN([C@@H](C)CO)S(=O)(=O)c2ccc(C#CC3CCCCC3)cc2O[C@H]1CN(C)Cc1cccnc1	0
C[C@H](CO)N1C[C@H](C)[C@H](CN(C)S(=O)(=O)c2ccc(F)cc2)Oc2ncc(-c3cccc(C(=O)N(C)C)c3)cc2C1=O	0
C[C@H](CO)N1C[C@H](C)[C@@H](CN(C)Cc2ccc(C(F)(F)F)cc2)OCc2cnnn2CCCC1=O	0
Clc1ccccc1CN1CCSCC1	0
COc1cccc(-n2nnnc2S(C)(=O)=O)c1	200
CN(C)C(=O)C[C@H]1C[C@@H]2c3cc(NC(=O)C4CCOCC4)ccc3O[C@@H]2[C@H](CO)O1	0
Cc1noc(C)c1NC(=O)N(C)C[C@@H]1Oc2ccc(NS(=O)(=O)c3cn(C)cn3)cc2C(=O)N([C@@H](C)CO)C[C@@H]1C	0
O=S(=O)(NCCSc1ccc(Cl)cc1)c1ccc(F)cc1	0
CCOC(=O)CCc1c(C)c2ccc(O)cc2oc1=O	74
CC1CCCN(S(=O)(=O)c2ccc3c(c2)n(C)c(=O)c(=O)n3C)C1 (stereo not given)	0
SMILES	PGC1a acetyl up
C[C@H](NC(=O)C[C@H]1CC[C@@H](NC(=O)C2CC2)[C@H](CO)O1)c1ccccc1	0
CC1(C)CC(NC(=S)NC(=O)c2cc(Br)ccc2Cl)CC(C)(C)N1	226
CN(C)S(=O)(=O)c1cc(NC(=O)CN2CCc3ccccc32)ccc1Cl	0
O=C(Nc1ccc(-c2cn3c(n2)SCC3)cc1)c1ccc2ccccc2n1	0
C[C@@H]1CN([C@@H](C)CO)C(=O)c2cc(/C=C/c3ccccc3)cnc2O[C@@H]1CN(C)Cc1cccnc1	0
O=C/C=C/c1ccc(-c2ccccc2)cc1	73.8
CCN(CC)c1ccc(S(=O)(=O)N2CCOCC2)cc1NC(=O)Cn1nc(C)c([N+](=O)[O-])c1C	0
COc1ccc(C2CCc3cc4c(cc3C2=NOC(C)=O)OCO4)cc1OC (stereo not given)	56
CC1CN(C2CCN(C(=O)c3cccc(Cl)c3)CC2)CC(C)O1 (stereo not given)	0
CCOC(=O)/C(C#N)=C1/C(=O)N(Cc2ccccc2)c2ccccc21	0
COc1ccc2c(c1)sc1nc(-c3ccccc3)cn12	70.6
NC(Cc1ccccc1)c1csc(NC(=O)Nc2ccccc2Oc2ccccc2)n1 (stereo not given)	71
CCCCCCCCC(=O)O	0
Cc1ccccc1CS(=O)(=O)c1nnc([C@H](Cc2ccccc2)NC(=O)OC(C)(C)C)o1	0
